Assay results reported in the RNAGym collection of RNA variant scans (doi:10.1126/science.aae0568).
This sample holds only a part of the variants without activity.

B1: tRNA (parent)
chain: GUUCCGUUGGCGUAAUGGUAACGCGUCUCCCUCCUAAGGAGAAGACUGCGGGUUCGAGUCCCGUACGGAACG

Variants of: B1
Assay: yeast fitness relative to wild type (ratio to wild type); higher = fitter; tRNA-Arg(CCU), competitive growth, 37 C, YPD
Summary of the method: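 Start and end populations of a pooled competition were compared by 100-nucleotide paired-end sequencing of gene amplicons. The Saccharomyces cerevisiae strains carried tRNA-Arg(CCU) gene variants at the native genomic locus, synthesised with a 3% per-site mutation rate at 69 sites, and competed in YPD at 37°C for 24 hours in six parallel replicates. Darwinian fitness relative to wild type was based on the change in genotype frequencies. Genotypes required ≥ 100 starting reads, and estimates < 0.5 were set to 0.5.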

Variant | yeast fitness
A14U C30A A65C | ≤ 0.5
C11G C24U U28C | ≤ 0.5
U2A U16C A45C | 0.651
U13A A21C | 0.65
A15G U54C C66A | ≤ 0.5
G18A G51A A57U | 0.536
C5U U35C C62U G68C | ≤ 0.5
C31A G51C C55G A57U | ≤ 0.5
G6C C34G A69C | ≤ 0.5
C4U C11U A43U C55G | ≤ 0.5
C46U C61G A70C | ≤ 0.5
A14G G44C G58A A65G | 0.553
G25C A45C A70C | 0.677
A15C U16A G50A | ≤ 0.5
A20U A43U C49A G68A | ≤ 0.5
G17C C55G | 0.616
A15U C24A C55U U59C | 0.526
G9A A20G A40C A42U A43C G48A | ≤ 0.5
C5G U26A A36C C61G A69G | ≤ 0.5
U19A C24G G38A G58C C60U C62U C66U | ≤ 0.5
G38C C55A | 0.508

Variant | yeast fitness
C22G C33A A36C A43G C55G | 0.595
U2G A14C A42C C49U A65C | ≤ 0.5
C33G G44A G56A C61U | ≤ 0.5
U2C C46G G63A A70U | ≤ 0.5
A20U G23A A36U A65U | ≤ 0.5
G9A G67U | 0.863
C30A A43C | 0.884
U2G U13A C60U | 0.816
C5U U35C A69U | 0.536
G10A C34G | ≤ 0.5
C27U A40C C46U | 0.661
C30A G41A U47C | 0.559
A14G A21U C30A A36U C60U A69C | ≤ 0.5
U13G A65C A70G | 0.619
A43U G48A | 1.01
U26C U35G | 0.615
C22G C46A C62U | 1.04
C5U A21G G39C | 0.515
U3C C62U A69C | 0.756
U2C G52C | 0.661
C4A G10A A14G C31A | ≤ 0.5

Variant | yeast fitness
C4U A15C G41A G63C | ≤ 0.5
A43C U59C | 0.828
C29A A37U G38C A40C A43C C46U | 0.599
C4A G10C A69C | ≤ 0.5
G39C G51C C55G | ≤ 0.5
C49U A65C | 0.935
A40G U53A | 0.654
G18A C46U | 0.749
G18A C46G | 0.749
G12A C24G A40C A43C C46U C62A | ≤ 0.5
U8G A14U U16C A40U G48C | ≤ 0.5
U13A C49U A65C | 0.624
U28C C49U G63U | 0.531
A15U C31A C49G A70C | ≤ 0.5
A21G U32A | 0.661
C4G C62A G67C | ≤ 0.5
U3A C34U | 0.735
G12A A20G A21U A40G | ≤ 0.5
C4G A20G C22G C33U A36C A40U | ≤ 0.5
A37C C46G C62U A69U | 0.673
C5G A20C G23A U54A | ≤ 0.5

Variant | yeast fitness
A40G C61U A70U | 0.612
C30U A43U | 1.03
U3G C27A | 0.633
C27U U54C | 0.93
U2C C24U C29U C30A | 0.59
U8C U28C C30G C31G A65C | ≤ 0.5
G12A A21G A40U G67U | ≤ 0.5
U7C U16C A21U C22A C49U G50C A69U | ≤ 0.5
U3C C33U | 0.803
U7A A20G G23A U26G A65G C66G | ≤ 0.5
C27G C31G C46A | 0.932
U3A G9A U19A G44C C61U C62G | ≤ 0.5
A20G C24U C49G G50A | ≤ 0.5
U3C C11U G12C | ≤ 0.5
C24U U32C C46A | 0.967
A20C C30U | 0.903
C5U G51C C55A C62U A65U A69U | ≤ 0.5
C34U A42C | 0.664
C55U G67A | 0.871
G25C G48A | 0.951
